Columns and labels:
[1] = Cytotoxicity against human U87 cells coexpressing CD4, CxCR4 receptors after 72 hrs; type: cell-based, U-87MG ATCC; conditions: U87 cells coexpressing CD4 and CXCR4 receptors
[2] = system: Human immunodeficiency virus 1; experiment: Antiviral activity against HIV1 expressed in 293T cells assessed as protection against viral M33 envelope infection in human U87 cells coexpressing CD4, CCR5 receptors after 72 hrs by luciferase reporter gene pseudoviral assay; type: functional, organism-based; conditions: Human immunodeficiency virus 1, HEK-293T
Summary of the method: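 Pseudovirions carry an R5-using envelope cloned from a primary virus isolate. Anti-HIV-1 activity was taken as the 50% inhibitory dose against these pseudovirions.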

[3] = Inhibition of HIV1 3B recombinant gp120/sCD4 binding interaction by ELISA
Summary of the method: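 Competitive ELISA of soluble CD4 binding to gp120 from HIV IIIB. Bound CD4 was detected with an anti-CD4 monoclonal antibody, then a peroxidase-labelled anti-mouse antibody. The read-out was the 50% inhibitory dose.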

[4] = system: Human immunodeficiency virus; experiment: Antiviral activity against HIV isolate 584.000 220 by replication assay; type: functional, organism-based; conditions: Human immunodeficiency virus 1, isolate 584.000 220
[5] = system: Human immunodeficiency virus; experiment: Antiviral activity against HIV isolate 584.000 054 by replication assay; type: functional, organism-based; conditions: Human immunodeficiency virus 1, isolate 584.000 054
[6] = system: Human immunodeficiency virus; experiment: Antiviral activity against HIV isolate 584.000 058 by replication assay; type: functional, organism-based; conditions: Human immunodeficiency virus 1, isolate 584.000 058
[7] = system: Human immunodeficiency virus; experiment: Antiviral activity against HIV isolate 584.000 060 by replication assay; type: functional, organism-based; conditions: Human immunodeficiency virus 1, isolate 584.000 060
[8] = system: Human immunodeficiency virus; experiment: Antiviral activity against HIV isolate 584.000 227 by replication assay; type: functional, organism-based; conditions: Human immunodeficiency virus 1, isolate 584.000 227
[9] = system: Human immunodeficiency virus; experiment: Antiviral activity against HIV isolate 584.000 017 by replication assay; type: functional, organism-based; conditions: Human immunodeficiency virus 1, isolate 584.000 017
[10] = system: Human immunodeficiency virus; experiment: Antiviral activity against HIV isolate 584.000 063 by replication assay; type: functional, organism-based; conditions: Human immunodeficiency virus 1, isolate 584.000 063
[11] = system: Human immunodeficiency virus; experiment: Antiviral activity against HIV isolate 584.000 031 by replication assay; type: functional, organism-based; conditions: Human immunodeficiency virus 1, isolate 584.000 031
[12] = system: Human immunodeficiency virus; experiment: Antiviral activity against HIV isolate 584.000 030 by replication assay; type: functional, organism-based; conditions: Human immunodeficiency virus 1, isolate 584.000 030
[13] = system: Human immunodeficiency virus; experiment: Antiviral activity against HIV isolate 589.000 033 by replication assay; type: functional, organism-based; conditions: Human immunodeficiency virus 1, isolate 589.000 033
[14] = system: Human immunodeficiency virus; experiment: Antiviral activity against HIV isolate 584.000.098 by replication assay; type: functional, organism-based; conditions: Human immunodeficiency virus 1, isolate 584.000.098
[15] = system: Human immunodeficiency virus; experiment: Antiviral activity against HIV isolate 584.000 066 by replication assay; type: functional, organism-based; conditions: Human immunodeficiency virus 1, isolate 584.000 066

SMILES	CC50 at 72 h [1] [µM]	IC50 [2] [µM]	IC50 [3] [µM]	also measured
C[C@@H]1CN(C(=O)c2ccccc2)CCN1C(=O)C(=O)c1ccc(-c2cc[nH]n2)cc1O	> 40	2.2	> 10	–
Cc1cc(-c2ccc(C(=O)C(=O)N3CCN(C(=O)c4ccccc4)C[C@H]3C)cc2F)on1	> 40	0.13	> 10	–
C[C@@H]1CN(C(=O)c2ccccc2)CCN1C(=O)C(=O)c1ccc(-c2ccncc2)cc1	> 40	2.5	–	–
C[C@@H]1CN(C(=O)c2ccccc2)CCN1C(=O)C(=O)c1ccc(-c2cc[nH]n2)nc1	> 40	1	> 10	–
COc1ccnc2[nH]cc(C(=O)C(=O)N3CCN(C(=O)c4ccccc4)C[C@H]3C)c12	> 40	0.008	0.93	IC50 [4]: 0.005 µM; IC50 [5]: 5.53 µM; IC50 [6]: 0.038 µM; IC50 [7]: 0.024 µM; IC50 [8]: 0.423 µM; IC50 [9]: > 10 µM; IC50 [10]: 0.046 µM; IC50 [11]: 8.02 µM; IC50 [12]: 0.029 µM; IC50 [13]: 0.027 µM; IC50 [14]: 0.394 µM; IC50 [15]: 0.19 µM
Cc1cc(C(=O)C(=O)N2CCN(C(=O)c3ccccc3)C[C@H]2C)ccc1-c1cc[nH]n1	> 40	0.035	0.68	–
C[C@@H]1CN(C(=O)c2ccccc2)CCN1C(=O)C(=O)c1ccc(-n2cccn2)cc1	> 40	1.2	> 7.5	–
C[C@@H]1CN(C(=O)c2ccccc2)CCN1C(=O)C(=O)c1ccc(N2CCCC2)cc1	> 40	6.7	> 10	–
C[C@@H]1CN(C(=O)c2ccccc2)CCN1C(=O)C(=O)c1ccc(-c2cc[nH]n2)cc1N	> 40	0.078	5.9	–
C[C@@H]1CN(C(=O)c2ccccc2)CCN1C(=O)C(=O)c1ccc(-c2nccs2)cc1	> 40	0.63	> 10	–
C[C@@H]1CN(C(=O)c2ccccc2)CCN1C(=O)C(=O)c1cccc(-c2ccccn2)c1	> 40	23	–	–
COc1cnc(-n2ccnn2)c2[nH]cc(S(=O)(=O)N3CCN(C(=O)c4ccccc4)C[C@H]3C)c12	> 40	0.007	0.215	–
C[C@@H]1CN(C(=O)c2ccccc2)CCN1C(=O)C(=O)c1ccc(-c2cccs2)cc1	> 40	0.44	–	–
C[C@@H]1CN(C(=O)c2ccccc2)CCN1C(=O)C(=O)c1ccc(-c2ccn[nH]2)cc1Cl	> 40	0.25	4.6	–
Cc1nc(-c2ccc(C(=O)C(=O)N3CCN(C(=O)c4ccccc4)C[C@H]3C)cc2)cs1	> 40	5.4	–	–
CC1CN(C(=O)c2ccccc2)CCN1C(=O)C(=O)c1ccc(-c2cnn(C)c2)cc1 (racemic)	> 40	0.11	–	–
C[C@@H]1CN(C(=O)c2ccccc2)CCN1S(=O)(=O)c1ccc(-c2ccccn2)s1	> 40	5.4	–	–
C[C@@H]1CN(C(=O)c2ccccc2)CCN1C(=O)C(=O)c1ccc(-c2cncs2)cc1	> 40	0.32	–	–
C[C@@H]1CN(C(=O)c2ccccc2)CCN1C(=O)C(=O)c1ccc(-c2cnco2)c(Cl)c1	> 40	< 0.005	0.236	–
C[C@@H]1CN(C(=O)c2ccccc2)CCN1C(=O)C(=O)c1ccc(-c2ccccn2)s1	> 40	13	–	–
Cc1ccc(-c2ccc(C(=O)C(=O)N3CCN(C(=O)c4ccccc4)C[C@H]3C)cc2)o1	> 40	2.8	> 10	–
CC1CN(C(=O)c2ccccc2)CCN1C(=O)C(=O)c1ccc(-c2cc[nH]n2)cc1 (racemic)	> 40	0.16	2.4	–

SMILES	CC50 at 72 h [1] [µM]	IC50 [2] [µM]	IC50 [3] [µM]	also measured
CC1CN(C(=O)c2ccccc2)CCN1C(=O)C(=O)c1ccc(-n2cncn2)cc1 (racemic)	> 40	0.94	> 10	–
Cc1cc(-c2cc[nH]n2)ccc1C(=O)C(=O)N1CCN(C(=O)c2ccccc2)C[C@H]1C	> 40	1.1	> 10	–
C[C@@H]1CN(C(=O)c2ccccc2)CCN1C(=O)C(=O)c1ccc(-c2cnco2)cc1	> 40	0.25	–	–
CNc1cc(-c2cc[nH]n2)ccc1C(=O)C(=O)N1CCN(C(=O)c2ccccc2)C[C@H]1C	> 40	> 10	–	–
Cc1cc(-c2ccc(C(=O)C(=O)N3CCN(C(=O)c4ccccc4)C[C@H]3C)cc2)on1	> 40	0.33	> 10	–
C[C@@H]1CN(C(=O)c2ccccc2)CCN1C(=O)C(=O)c1ccc(-c2ncccc2F)cc1	> 40	2	–	–
COc1cc(-c2ccn[nH]2)ccc1C(=O)C(=O)N1CCN(C(=O)c2ccccc2)C[C@H]1C	> 40	< 0.005	0.56	–
COc1cc(C(=O)C(=O)N2CCN(C(=O)c3ccccc3)C[C@H]2C)ccc1-c1cc(C)no1	> 40	0.83	> 10	–
CC1CN(C(=O)c2ccccc2)CCN1C(=O)C(=O)c1ccc(-n2nccn2)cc1 (racemic)	> 40	0.87	6.2	–
CC(=O)c1cc(-c2ccc(C(=O)C(=O)N3CCN(C(=O)c4ccccc4)CC3C)cc2)cs1 (racemic)	> 40	0.91	–	–
CC1CN(C(=O)c2ccccc2)CCN1C(=O)C(=O)c1ccc(-c2ccn(C)n2)cc1 (racemic)	> 40	1.8	–	–
CC(=O)c1ccc(-c2ccc(C(=O)C(=O)N3CCN(C(=O)c4ccccc4)C[C@H]3C)cc2)s1	> 40	1.6	–	–
C[C@@H]1CN(C(=O)c2ccccc2)CCN1C(=O)C(=O)c1ccc(N2CCOC2=O)cc1	> 40	12	> 10	–
Cc1cc(-c2ccc(C(=O)C(=O)N3CCN(C(=O)c4ccccc4)C[C@H]3C)c(O)c2)on1	> 40	7.3	> 10	–
C[C@@H]1CN(C(=O)c2ccccc2)CCN1S(=O)(=O)c1ccc(-c2cnco2)s1	> 40	1.2	–	–
COc1cc(C(=O)C(=O)N2CCN(C(=O)c3ccccc3)C[C@H]2C)ccc1-c1cc[nH]n1	> 40	0.056	2.5	–
CC1CN(C(=O)c2ccccc2)CCN1C(=O)C(=O)c1ccc(-c2cc(N)ncn2)cc1 (racemic)	> 40	1.4	–	–
C[C@@H]1CN(C(=O)c2ccccc2)CCN1C(=O)C(=O)c1ccc(-c2ccsc2)cc1	> 40	0.54	–	–
C[C@@H]1CN(C(=O)c2ccccc2)CCN1C(=O)C(=O)c1ccc(-c2cscn2)cc1	> 40	0.42	–	–
C[C@@H]1CN(C(=O)c2ccccc2)CCN1C(=O)C(=O)c1ccc(-c2cc[nH]n2)cc1F	> 40	0.046	1.1	–
COc1cc(C(=O)C(=O)N2CCN(C(=O)c3ccccc3)C[C@H]2C)ccc1-c1cnco1	> 40	0.05	0.78	–
